Bioassay records from PubChem.
PAD4 FP inh: inhibitors of human PAD4; recombinant PAD4, RCA probe fluorescence polarization; 0.41% of 330,000 active; inhibition, % at 6.36 µM; Q9UM07;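 active = percent inhibition above a cutoff equal to the mean of all tested compounds plus 3 SD, cut at about 15% in these data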;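 also: 0% = PAD4 with RCA probe and DMSO and 100% = probe without PAD4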
GSTO1 inh: counter-screen for RBBP9 inhibitors: inhibitors of human GSTO1; 1.1% of 300,000 active; inhibition, % at 5.96 µM; recombinant GSTO1, activity-based probe fluorescence polarization; P78417; AID 1974;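 active = inhibition above the campaign mean inhibition plus 3 SD, cut at about 35% in these data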;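 also: 0% = GSTO1-1 with DMSO and 100% = wells lacking GSTO1-1 enzyme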
Target sequence (P78417 whole entry, looked up): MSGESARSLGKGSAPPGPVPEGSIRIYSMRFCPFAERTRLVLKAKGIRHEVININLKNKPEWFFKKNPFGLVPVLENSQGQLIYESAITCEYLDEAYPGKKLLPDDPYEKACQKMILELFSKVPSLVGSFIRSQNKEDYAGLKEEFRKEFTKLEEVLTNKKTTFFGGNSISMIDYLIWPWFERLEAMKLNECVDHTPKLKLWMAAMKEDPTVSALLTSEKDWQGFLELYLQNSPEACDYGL
E coli Lon inh: inhibits E. coli Lon protease; P0A9M0; purified E. coli Lon protease, fluorescence polarization; inhibition, % at 7.94 µM; 0.42% of 360,000 active; AID 602123; in the data active = inhibition above about 13%, passing the limit was not always enough;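 also: 0% = enzyme with probe and DMSO and 100% = no enzyme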
PRMT1 inh: blocks human protein arginine methyltransferase 1; 1.3% of 370,000 active; recombinant PRMT1, activity-based probe fluorescence polarization; inhibition, % at 2.79 µM; AID 652257; Q99873;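 active = inhibition above about 21% made by adding two undisclosed values, limit read from the data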
TDP2 absorb: TDP2 (human) inhibition, absorbance primary screen. O95551. inhibition, % at 12.8 µM. 0.34% of 370,000 active. recombinant TDP2, T5PNP hydrolysis, p-nitrophenol absorbance 415 nm;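 active = inhibition above the mean of all tested compounds plus 3 SD, set per campaign, cut at about 25% in these data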;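 also: 0% = DMSO with enzyme and 100% = buffer with substrate but no TDP2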
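Evaluation: % inhibition relative to enzyme-containing and enzyme-free wells. Material: recombinant human TDP2. Benchmarks: enzyme-free and DMSO wells. Timing: enzyme reaction with compound for 2 h at 37 °C. Compound dosing: 12.8 µM only. Measured by: p-Nitrophenol epi absorbance. Reagent: T5PNP substrate at 5 mM, a TopII-DNA adduct mimic. Replication: single well per compound.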
TDP2 confirm: confirmation of human TDP2 inhibitors | shares compounds with TDP2 absorb | recombinant human TDP2, absorbance read-out | inhibition, % at 12.8 µM | 22% of 1,100 active | AID 743263; in the data active = inhibition above about 25%;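 also: 0% = vehicle with enzyme and 100% = no enzyme buffer only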
* marks the source's active call; other numbers are inactive results; . = no result shown. This is a sample that favours compounds with a hit; in the whole collection about 2.5% have one here.

SMILES | PAD4 FP inh | GSTO1 inh | E coli Lon inh | PRMT1 inh | TDP2 absorb | TDP2 confirm
Cn1nnc(NC(=S)NC(=O)c2cccc3c(Cl)cccc23)n1 | 0.0 | 18.9 | 3.4 | 2.6 | -4.5 | .
Cc1cc(-c2ccccc2)nc2oc(C(=O)NN)c(N)c12 | -8.9 | 1.7 | -23.3 | 0.8 | 30.2* | 6.1
c1cc(CNCC2CCCO2)ccn1 (centres undefined) | -3.4 | 0.7 | -11.3 | -0.9 | -3.0 | .
Cc1ccc2nc(-c3ccc4c(c3)NC(=O)CO4)cn2c1 | 0.2 | 1.6 | 6.7 | -0.3 | 24.9* | 3.3
COc1cc(OC)c(NC(=O)CCNS(=O)(=O)c2ccc3c(c2)CC(C)N3C(C)=O)cc1Cl (centres undefined) | 0.2 | 9.2 | 1.1 | -2.9 | 31.3* | 4.0
N#CCCn1cc(C(=O)N2CCOCC2)c(-c2ccc3c(c2)OCCO3)n1 | -4.2 | 1.3 | -1.8 | 0.5 | 24.9* | -8.7
NC(=Nc1cccc(F)c1)NC(=O)OCc1ccccc1 | . | . | . | 2.6 | -1.0 | .
C[C@@H](CO)N(Cc1cn(Cc2ccccc2)nn1)S(=O)(=O)c1ccccc1Br | . | . | . | 0.2 | 3.1 | .
COCCn1c(SCC(=O)NC(=O)Cc2ccccc2)nc2ccccc2c1=O | 1.1 | . | 12.7 | 5.6 | 2.4 | .
CCOC(=O)C1=C[C@@H](C(C)C)N(S(=O)(=O)c2ccc(C)cc2)[C@H]1c1ccc(C(F)(F)F)cc1 | . | . | -6.9 | -2.0 | -8.7 | .
Cc1ccc(Sc2ncccc2[N+](=O)[O-])cc1 | -8.1 | -6.9 | 0.1 | 1.6 | -0.8 | .
Cc1cc(C(=O)N/N=C/c2ccc(-c3cccc(Cl)c3Cl)o2)n[nH]1 | 0.7 | -8.2 | -0.8 | 4.8 | 2.0 | .
CN=C(Nc1cc(C)nn1CCC#N)c1ccccc1 | -2.3 | 0.2 | 2.8 | -5.3 | 7.8 | .
Cc1[nH]n(-c2ccccc2)c(=O)c1C(C[N+](=O)[O-])c1ccc(F)cc1 (centres undefined) | 13.5 | 58.9* | 1.1 | 0.5 | 37.6* | 20.1
O=[N+]([O-])c1ccc(CN2CCN(c3nc4ccccc4s3)CC2)cc1 | -4.5 | 1.5 | 4.9 | 3.0 | 3.1 | .
O=c1c2ccccc2n(Cc2ccco2)n1[C@@H](Cc1ccccc1)Cn1cc(-c2ccc(-c3ccccc3)cc2)nn1 | . | . | . | -0.8 | -3.8 | .
CC(C)N(Cc1ccccc1)C(=S)NC(=O)C1(C)CC1(Cl)Cl (centres undefined) | -3.3 | -9.8 | 6.6 | -3.6 | 25.5* | 4.8
N#Cc1ccccc1NC(=O)CSc1n[nH]c(-c2ccco2)n1 | -4.4 | 6.1 | -3.4 | -0.1 | 32.3* | -0.1
O=C(Cn1cnc2ccccc2c1=O)N1CCCCC1 | . | . | . | -7.9 | -4.5 | .
CCCC1CCC2(CCCN2CCOC(=O)Nc2ccc(Br)cc2)CC1 (centres undefined) | . | . | . | 1.1 | -2.1 | .
CN1CCN(CC(=O)Nc2nc3ccccc3s2)CC1 | 3.8 | 5.1 | 4.1 | -0.6 | 25.1* | 3.0
CCOC(=O)C1CCN(c2cc3c(cc2NC(=O)c2ccccc2Br)n(C)c(=O)n3C)CC1 | -0.5 | -2.7 | 3.9 | -0.5 | 25.8* | -0.5
Nc1c(C(=O)OCC(=O)NCc2ccccc2)[nH]c(=O)[nH]c1=O | -10.8 | 18.5 | 4.3 | 4.4 | 49.2* | -2.6
CCOC(=O)[C@@]12CCCC=C1N(CCc1ccc(Cl)cc1)C(=O)[C@H]2CC(=O)NCc1ccccc1 | . | . | . | 0.1 | 3.5 | .
Cc1c(C(=O)Nc2nc(-c3ccccn3)cs2)oc2ccccc12 | 0.1 | . | -11.5 | . | . | .
CCNc1nc(NCC)n2c(SCC(=O)Nc3cc(Cl)ccc3OC)nnc2n1 | 2.1 | 18.3 | -6.1 | 5.0 | 24.9* | -7.0
Cc1ccc(S(=O)(=O)N2CCC(C(=O)NCCCN3CCOCC3)CC2)cc1C | -3.8 | 11.2 | -2.5 | -3.5 | 30.4* | 5.5
COc1ccc(NC(=O)C2CSC(C)(C)N2C=O)cc1 (centres undefined) | 2.2 | 5.4 | 2.1 | 0.9 | 9.1 | .
CCCC1CCC2(CC1)CCC2OC(=O)Nc1ccc(F)cc1 (centres undefined) | . | . | . | -0.1 | -2.8 | .
CCOc1ccc(CCNC(=O)C2CC(=O)N(CCc3ccc(OC)c(OC)c3)C2)cc1OCC (centres undefined) | 1.9 | -14.2 | 5.2 | -1.4 | 25.1* | 2.5
